Activity calls are given as the source filed them. The calls are words filed in the database; no cut-off is given here.
Tests used:
Saccharomyces cerevisiae [1] = test: Activity of commercial yeast alpha-glucosidase assessed as production of p-nitrophenol using p-nitrophenyl-alpha-D-glucopyranoside as substrate at 50 mM after 3 mins by spectrophotometer
Outline: (§1)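 Enzymes were α-glucosidase from S. cerevisiae or from yeast at 2.5 × 10^-5 mg/mL, with 2.0 mM substrate and 0 or 50 mM solute in 100 mM phosphate pH 7.0 at 37 °C. p-Nitrophenol formation was read at 405 nm. Initial velocities (average of five) were expressed as the ratio of the value with solute to the value without solute.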

Saccharomyces cerevisiae [2] = test: Activity of Saccharomyces cerevisiae alpha-glucosidase assessed as production of p-nitrophenol using p-nitrophenyl-alpha-D-glucopyranoside as substrate at 50 mM after 3 mins by spectrophotometer; outline: as §1
[3] = test system: Geobacillus stearothermophilus; test: Activity of Bacillus stearothermophilus alpha-glucosidase assessed as production of p-nitrophenol using p-nitrophenyl-alpha-D-glucopyranoside as substrate at 50 mM after 3 mins by spectrophotometer
Outline: (§2)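 B. stearothermophilus α-glucosidase at 2.5 × 10^-5 mg/mL in 0.1 M phosphate buffer pH 7.0 with 2.0 mM p-nitrophenyl-α-D-glucopyranoside and 0–1000 mM solute, 37 °C. Release of p-nitrophenol followed at 405 nm. Initial slopes converted to velocities (ε 10900 cm^-1 M^-1), averaged over five runs. Activity = initial velocity with solute divided by initial velocity without solute.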

[4] = test system: Geobacillus stearothermophilus; test: Activity of Bacillus stearothermophilus alpha-glucosidase activity assessed as production of p-nitrophenol using p-nitrophenyl-alpha-D-glucopyranoside as substrate at 800 mM after 3 mins by spectrophotometer; outline: as §2
[5] = test system: Geobacillus stearothermophilus; test: Increase of Bacillus stearothermophilus alpha-glucosidase activity at 30 mM after 3 mins by spectrophotometer relative to control; outline: as §2
[6] = test system: Geobacillus stearothermophilus; test: Increase of Bacillus stearothermophilus alpha-glucosidase activity assessed as production of p-nitrophenol using p-nitrophenyl-alpha-D-glucopyranoside as substrate at 50 mM after 3 mins by spectrophotometer; outline: as §2
[7] = test system: Geobacillus stearothermophilus; test: Increase of Bacillus stearothermophilus alpha-glucosidase activity assessed as fold increase in reaction initial velocity using p-nitrophenyl-alpha-D-mannopyranoside as substrate at 750 mM after 3 mins by spectrophotometer relative to control
Outline: (§3)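 Enzyme: B. stearothermophilus α-glucosidase, 2.5 × 10^-5 mg/mL, with 2.0 mM substrate (p-nitrophenyl α-D-glucoside, β-D-glucoside, α-D-galactoside or α-D-mannoside) and 0, 50 or 750 mM solute in 100 mM phosphate pH 7.0 at 37 °C. Initial velocities came from A405 slopes (five measurements). Results given as v(presence)/v(absence).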

Saccharomyces cerevisiae [8] = test: Increase of commercial yeast alpha-glucosidase activity assessed as production of p-nitrophenol using p-nitrophenyl-alpha-D-glucopyranoside as substrate at 50 mM after 3 mins by spectrophotometer; outline: as §1
[9] = test system: Geobacillus stearothermophilus; test: Activity of Bacillus stearothermophilus alpha-glucosidase activity assessed as production of p-nitrophenol using p-nitrophenyl-alpha-D-glucopyranoside as substrate at 30 to 50 mM after 3 mins by spectrophotometer; outline: as §2
[10] = test system: Geobacillus stearothermophilus; test: Thermostabilization of Bacillus stearothermophilus alpha-glucosidase at 50 mM
Outline: (§4)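 Optimum conditions were scanned with 0 or 50 mM solute, 2.5 × 10^-5 mg/mL B. stearothermophilus α-glucosidase and 2.0 mM substrate in 0.10 M phosphate. pH was varied from 6.4 to 7.9, NaCl from 0 to 2.5 M, and temperature was also varied. Activity was read as p-nitrophenol release at 405 nm.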

[11] = test system: Geobacillus stearothermophilus; test: Activity of Bacillus stearothermophilus alpha-glucosidase activity assessed as production of p-nitrophenol using p-nitrophenyl-alpha-D-glucopyranoside as substrate at > 50 mM after 3 mins by spectrophotometer; outline: as §2
[12] = test system: Geobacillus stearothermophilus; test: Increase of Bacillus stearothermophilus alpha-glucosidase activity assessed as fold increase in reaction initial velocity using p-nitrophenyl-alpha-D-mannopyranoside as substrate at 50 mM after 3 mins by spectrophotometer relative to control; outline: as §3
[13] = test system: Geobacillus stearothermophilus; test: Activity of Bacillus stearothermophilus alpha-glucosidase assessed as increase in urea concentration for enzyme deformation using p-nitrophenyl-alpha-D-glucopyranoside as substrate at 50 mM after 3 mins by spectrophotometer
[14] = test system: Geobacillus stearothermophilus; test: Increase of Bacillus stearothermophilus alpha-glucosidase activity assessed as fold increase in reaction initial velocity using p-nitrophenyl-beta-D-glucopyranoside as substrate at 50 mM after 3 mins by spectrophotometer relative to control; outline: as §3
[15] = test system: Geobacillus stearothermophilus; test: Increase of Bacillus stearothermophilus alpha-glucosidase activity assessed as fold increase in reaction initial velocity using p-nitrophenyl-alpha-D-galactopyranoside as substrate at 750 mM after 3 mins by spectrophotometer relative to control; outline: as §3
Prunus dulcis = test: Increase of almond beta-glucosidase activity assessed as production of p-nitrophenol using p-nitrophenyl-beta-D-glucopyranoside as substrate at 50 mM after 3 mins by spectrophotometer
Outline: (§5)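 Almond β-glucosidase or calf-intestine alkaline phosphatase, each at 2.5 × 10^-5 mg/mL, was incubated with 2.0 mM substrate and 0 or 50 mM solute in 0.10 M phosphate pH 7.0 at 37 °C. p-Nitrophenol production was followed over incubation time by absorbance at 405 nm.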

[16] = test system: Geobacillus stearothermophilus; test: Enhancement of NaCl salt tolerance at Bacillus stearothermophilus alpha-glucosidase at 50 mM; outline: as §4
[17] = biological target: Intestinal-type alkaline phosphatase (Bos taurus) (UniProt P19111); test: Increase of calf intestine alkaline phosphatase activity assessed as production of p-nitrophenol using p-nitrophenylphosphate as substrate at 50 mM after 3 mins by spectrophotometer; outline: as §5
[18] = test system: Geobacillus stearothermophilus; test: Increase of Bacillus stearothermophilus alpha-glucosidase activity assessed as fold increase in reaction initial velocity using p-nitrophenyl-alpha-D-glucopyranoside as substrate at 750 mM after 3 mins by spectrophotometer relative to control; outline: as §3
[19] = test system: Geobacillus stearothermophilus; test: Increase of Bacillus stearothermophilus alpha-glucosidase activity assessed as fold increase in reaction initial velocity using p-Nitrophenyl-alpha-D-glucopyranoside as substrate at 50 mM after 3 mins by spectrophotometer relative to control; outline: as §3
[20] = test system: Geobacillus stearothermophilus; test: Increase of Bacillus stearothermophilus alpha-glucosidase activity assessed as fold increase in reaction initial velocity using p-nitrophenyl-beta-D-glucopyranoside as substrate at 750 mM after 3 mins by spectrophotometer relative to control; outline: as §3
[21] = test system: Geobacillus stearothermophilus; test: Increase of Bacillus stearothermophilus alpha-glucosidase activity assessed as fold increase in reaction initial velocity using p-nitrophenyl-alpha-D-galactopyranoside as substrate at 50 mM after 3 mins by spectrophotometer relative to control; outline: as §3
Saccharomyces cerevisiae [22] = test: Increase of Saccharomyces cerevisiae alpha-glucosidase activity assessed as production of p-nitrophenol using p-nitrophenyl-alpha-D-glucopyranoside as substrate at 50 mM after 3 mins by spectrophotometer; outline: as §1
[23] = test system: Geobacillus stearothermophilus; test: Effect on optimum pH of Bacillus stearothermophilus alpha-glucosidase at 50 mM; outline: as §4
[24] = test system: Geobacillus stearothermophilus; test: Activity of Bacillus stearothermophilus alpha-glucosidase activity assessed as production of p-nitrophenol using p-nitrophenyl-alpha-D-glucopyranoside as substrate at 1000 mM after 3 mins by spectrophotometer; outline: as §2
[25] = test system: Geobacillus stearothermophilus; test: Activity of Bacillus stearothermophilus alpha-glucosidase activity assessed as production of p-nitrophenol using p-nitrophenyl-alpha-D-glucopyranoside as substrate at 200 mM after 3 mins by spectrophotometer; outline: as §2

Intestinal-type alkaline phosphatase (Bos taurus), sequence (P19111 20-506 limits assumed): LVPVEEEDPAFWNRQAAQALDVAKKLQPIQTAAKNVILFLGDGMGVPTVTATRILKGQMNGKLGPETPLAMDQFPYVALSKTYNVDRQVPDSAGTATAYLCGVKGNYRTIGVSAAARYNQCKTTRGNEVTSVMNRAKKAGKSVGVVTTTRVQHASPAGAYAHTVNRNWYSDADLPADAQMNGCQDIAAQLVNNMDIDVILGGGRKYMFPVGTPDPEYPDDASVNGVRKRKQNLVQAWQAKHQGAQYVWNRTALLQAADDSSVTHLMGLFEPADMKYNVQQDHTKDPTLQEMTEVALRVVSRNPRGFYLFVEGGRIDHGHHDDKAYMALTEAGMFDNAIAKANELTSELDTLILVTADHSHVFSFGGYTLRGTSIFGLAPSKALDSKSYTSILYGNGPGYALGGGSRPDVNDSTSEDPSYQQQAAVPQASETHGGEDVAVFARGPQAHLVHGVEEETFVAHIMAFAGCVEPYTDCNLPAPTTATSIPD

Activity (Saccharomyces cerevisiae [1])	Activity (Saccharomyces cerevisiae [2])	Activity [3]	SMILES	other results
inactive	inactive	inactive	C[N+](C)(C)CCCC(=O)[O-]	–
inactive	inactive	Active	CC[N+](CC)(CC)CC(=O)[O-]	Activity [4]: Active
inactive	inactive	Active	C[N+]1(CC(=O)[O-])CCCCC1	–
inactive	inactive	Active	C[N+]1(CC(=O)[O-])CCOCC1	–

Further lines, the molecule ahead of its results:

SMILES	Activity (Saccharomyces cerevisiae [1])	Activity (Saccharomyces cerevisiae [2])	Activity [3]	other results
C[N+](C)(C)CCCCCC(=O)[O-]	inactive	inactive	inactive	–
OC[C@@H](O)[C@@H](O)[C@H](O)[C@@H](O)CO	inactive	inactive	inactive	–
C[N+](C)(CC[N+](C)(C)CC(=O)[O-])CC(=O)[O-]	inactive	inactive	inactive	–
CCCC[N+](CCCC)(CCCC)CC(=O)[O-]	Active	Active	Active	fold change (FC) [5]: 2.1; Activity [6]: Active; fold change (FC) [7]: 0.6; Activity (Saccharomyces cerevisiae [8]): Active; Activity [9]: Active; Activity [10]: Active; Activity [11]: Active; fold change (FC) [12]: 0.9; Activity [13]: Active; fold change (FC) [14]: 0.8; fold change (FC) [15]: 0.8; Activity (Prunus dulcis): Active; Activity [16]: Active; Activity [17]: Active; fold change (FC) [18]: 0.8; fold change (FC) [19]: 2.5; fold change (FC) [20]: 0.5; fold change (FC) [21]: 0.8; Activity (Saccharomyces cerevisiae [22]): Active; Activity [23]: inactive
O[C@H]1[C@H](O)[C@@H](O)[C@H](O)[C@@H](O)[C@H]1O	inactive	inactive	inactive	–
OCC(O)CO	inactive	inactive	inactive	–
C[N+](C)(C)CC(=O)O	inactive	inactive	inactive	Activity [24]: inactive; Activity [10]: Active; Activity [16]: Active; Activity [23]: inactive
CCC[N+](CCC)(CCC)CC(=O)[O-]	Active	Active	Active	Activity [25]: Active

From ChEMBL document CHEMBL2146357, “Cellular zwitterionic metabolite analogs simultaneously enhance reaction rate, thermostability, salt tolerance, and substrate specificity of α-glucosidase” (Bioorg Med Chem, 2011)
